Results taken from ChEMBL document CHEMBL3745660, “Hit-to-lead optimization of phenylsulfonyl hydrazides for a potent suppressor of PGE2 production: Synthesis, biological activity, and molecular docking study” (Bioorg Med Chem Lett, 2016).

Columns and labels:
[1] = tested on: RAW264.7; assay: Cytotoxicity against mouse RAW264.7 cells assessed as cell viability at 1 to 10 uM after 24 hrs in presence of LPS by MTT assay; assay type: cell-based; conditions: raw264.7, 24 h
Method in brief: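 RAW 264.7 macrophages treated with compounds at 1 or 10 µM in the presence of LPS for 24 h; viability read by MTT assay. Experiments run at least twice.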

[2] = tested on: RAW264.7; assay: Suppression of PGE2 production in LPS-induced mouse RAW264.7 cells after 24 hrs by enzyme immunoassay; assay type: functional, cell-based; conditions: RAW264.7, 24 h
Method in brief: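 RAW 264.7 cells stimulated with LPS and treated with compound for 24 h, first screened at 1 or 10 µM. Compounds giving >50% suppression went on to IC50 determination. PGE2 in medium measured by EIA. NS398 at 3 µM served as positive control. Runs done at least twice.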

[3] = biological target: T1, Prostaglandin E synthase (Homo sapiens) (UniProt O14684); assay: Inhibition of PGES-1 in human A549 cell microsomes using PGH2 as substrate assessed as remaining enzyme activity of interleukin-1beta-stimulated PGE2 production at 10 uM incubated for 15 mins post interleukin-1beta challenge for 72 hrs by RP-HPLC analysis
T1 sequence (whole entry): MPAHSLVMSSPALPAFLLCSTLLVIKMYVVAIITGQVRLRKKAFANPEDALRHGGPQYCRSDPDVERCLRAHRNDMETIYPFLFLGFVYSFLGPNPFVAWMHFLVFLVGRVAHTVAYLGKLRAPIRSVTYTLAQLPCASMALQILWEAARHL
Method in brief: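 Microsomes from A549 cells stimulated with 2 ng/mL IL-1β for 72 h (pellet after 10,000 × g then 174,000 × g spins), diluted in 0.1 M potassium phosphate pH 7.4 with 2.5 mM glutathione. Compound at 10 µM preincubated 15 min at 4 °C, then 20 µM PGH2 added for 1 min at 4 °C. Stopped with FeCl2/citric acid containing 11β-PGE2 internal standard. PGE2 isolated by solid-phase extraction and quantified by RP-HPLC. Activity given as % of uninhibited control, mean ± S.E.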

[4] = biological target: T2, Prostaglandin E synthase (Homo sapiens, UniProt O14684); assay: Inhibition of PGES-1 in human A549 cell microsomes using PGH2 as substrate assessed as suppression of interleukin-1beta-stimulated PGE2 production incubated for 15 mins post interleukin-1beta challenge for 72 hrs by RP-HPLC analysis
T2 sequence (O14684 whole entry): T1 sequence (whole entry)
Method in brief: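 Enzyme source was A549 microsomes after 72 h IL-1β (2 ng/mL) stimulation, in 0.1 M potassium phosphate pH 7.4 with 2.5 mM GSH. Compounds preincubated 15 min at 4 °C over a concentration range, then 20 µM PGH2 added for 1 min at 4 °C. Reaction stopped, PGE2 recovered by solid-phase extraction and measured by RP-HPLC against 11β-PGE2.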

[5] = biological target: T1, Prostaglandin E synthase (Homo sapiens); assay: Potency index, ratio of IC50 for MK-886 to IC50 for test compound for inhibition of PGES-1 in human A549 cell microsomes; assay type: cell-based
[6] = tested on: RAW264.7; assay: Potency index, ratio of IC50 for NS398 to IC50 for test compound for suppression of PGE2 production in LPS-induced mouse RAW264.7 cells; assay type: functional
[7] = tested on: RAW264.7; assay: Suppression of NO production in LPS-induced mouse RAW264.7 cells by Griess assay; assay type: functional, cell-based
Method in brief: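 LPS (10 ng/mL)-stimulated RAW 264.7 cells co-incubated with compound at 0.1–10 nM. Nitrite in supernatant read with Griess reagent. Means ± SD of three samples; ANOVA with Dunnett's test.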

Compound: COc1ccc(S(=O)(=O)N(Nc2ccccc2)C(=O)Oc2ccccc2OC)cc1
- Cytotoxic concentration [1]: > 10 µM
- IC50 [2]: 165 nM

Compound: COc1ccc(S(=O)(=O)N(Nc2ccccc2)C(=O)Oc2ccc(Oc3ccccc3)cc2)cc1
- Activity [3]: 37.1%
- Cytotoxic concentration [1]: > 10 µM
- IC50 [2]: 17.1 nM
- IC50 [4]: 6600 nM

Compound: Cc1ccc(OC(=O)N(Nc2ccccc2)S(=O)(=O)c2ccc(C)cc2)cc1
- Activity [3]: 41.3%
- Cytotoxic concentration [1]: > 10 µM
- IC50 [2]: 1010 nM
- IC50 [4]: 6100 nM

Compound: Cc1cc(C)c(S(=O)(=O)N(Nc2ccccc2)C(=O)Oc2ccc(Oc3ccccc3)cc2)c(C)c1
- Cytotoxic concentration [1]: > 1 µM
- IC50 [2]: 177 nM

Compound: COc1ccccc1OC(=O)N(Nc1ccccc1)S(=O)(=O)c1ccc(C)cc1
- Activity [3]: 55.7%
- Cytotoxic concentration [1]: > 10 µM
- IC50 [2]: 34.1 nM
- IC50 [4]: > 10000 nM

Compound: O=C(Oc1ccc(OCc2ccccc2)cc1)N(Nc1ccccc1)S(=O)(=O)c1ccc(-c2ccccc2)cc1
- Cytotoxic concentration [1]: > 1 µM
- IC50 [2]: 93 nM

Compound: Cc1ccc(S(=O)(=O)N(Nc2ccccc2)C(=O)Oc2ccccc2)cc1
- Cytotoxic concentration [1]: > 10 µM
- IC50 [2]: 5720 nM

Compound: CCOc1ccc(OC(=O)N(Nc2ccccc2)S(=O)(=O)c2ccc(OC)cc2)cc1
- Activity [3]: 62.5%
- Cytotoxic concentration [1]: > 10 µM
- IC50 [2]: 20.5 nM
- IC50 [4]: > 10000 nM

Compound: COc1ccc(S(=O)(=O)N(Nc2ccccc2)C(=O)Oc2ccc(OCc3ccccc3)cc2)cc1
- Activity [3]: 62.6%
- Cytotoxic concentration [1]: >= 10 uM
- IC50 [2]: 50 nM
- IC50 [4]: > 10000 nM

Compound: CC(C)(C)c1ccc(S(=O)(=O)N(Nc2ccccc2)C(=O)Oc2ccc(OCc3ccccc3)cc2)cc1
- Activity [3]: 79.9%
- Cytotoxic concentration [1]: > 1 µM
- IC50 [2]: 56.9 nM
- IC50 [4]: > 10000 nM

Compound: Cc1ccc(OC(=O)N(Nc2ccccc2)S(=O)(=O)c2ccccc2)cc1
- Cytotoxic concentration [1]: > 10 µM
- IC50 [2]: 1020 nM

Compound: O=C(Oc1ccc(Oc2ccccc2)cc1)N(Nc1ccccc1)S(=O)(=O)c1ccc(-c2ccccc2)cc1
- Cytotoxic concentration [1]: > 1 µM
- IC50 [2]: 161 nM

Compound: COc1ccc(S(=O)(=O)N(Nc2ccccc2)C(=O)Oc2ccccc2)cc1
- Cytotoxic concentration [1]: > 10 µM
- IC50 [2]: 4430 nM

Compound: CC(C)c1ccc2c(c1)c(SC(C)(C)C)c(CC(C)(C)C(=O)O)n2Cc1ccc(Cl)cc1
- Activity [3]: 16.3%

Compound: O=C(Oc1ccccc1)N(Nc1ccccc1)S(=O)(=O)c1ccccc1
- Activity [3]: 63.6%
- IC50 [4]: > 10000 nM

Compound: CCCc1ccc(S(=O)(=O)N(Nc2ccccc2)C(=O)Oc2ccc(Oc3ccccc3)cc2)cc1
- Cytotoxic concentration [1]: > 1 µM
- IC50 [2]: 134 nM

Compound: COc1ccc(S(=O)(=O)N(Nc2ccccc2)C(=O)Oc2ccc3c(c2)CCC3)cc1
- Activity [3]: 18.5%
- Ratio IC50 [5]: 30
- Cytotoxic concentration [1]: > 10 µM
- IC50 [2]: 4.5 nM
- Ratio IC50 [6]: 1.5
- IC50 [7]: 6.9 nM
- IC50 [4]: 70 nM

Compound: COc1ccc(OC(=O)N(Nc2ccccc2)S(=O)(=O)c2ccc(OC)cc2)cc1
- Cytotoxic concentration [1]: > 10 µM
- IC50 [2]: 490 nM

Compound: CCc1ccc(OC(=O)N(Nc2ccccc2)S(=O)(=O)c2ccc(OC)cc2)cc1
- Activity [3]: 63.6%
- Cytotoxic concentration [1]: > 10 µM
- IC50 [2]: 28.5 nM
- IC50 [4]: > 10000 nM

Compound: Cc1cc(C)c(S(=O)(=O)N(Nc2ccccc2)C(=O)Oc2ccc(OCc3ccccc3)cc2)c(C)c1
- Cytotoxic concentration [1]: > 1 µM
- IC50 [2]: 81.5 nM

Compound: COc1ccc(OC(=O)N(Nc2ccccc2)S(=O)(=O)c2ccccc2)cc1
- Cytotoxic concentration [1]: > 10 µM
- IC50 [2]: 584 nM

Compound: Cc1ccc(S(=O)(=O)N(Nc2ccccc2)C(=O)Oc2ccc(OCc3ccccc3)cc2)cc1
- Activity [3]: 81.2%
- Cytotoxic concentration [1]: >= 10 uM
- IC50 [2]: 32.6 nM
- IC50 [4]: > 10000 nM
